A short description of this data set: Toxicity liver stage against HepG2, at 10uM. As to conditions: human, HepG2-A16-CD81EGFP cells; read-out: INHIBITION
Details: test concentration 10 uM, cell line HepG2-A16-CD81EGFP. In kind it is cell-based. The method, boiled down: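 Uninfected HepG2-A16-CD81EGFP cells, 3 × 10^3 per well, 1536-well, plated on prespotted compound at 10 μM final, parasite-free screening media added to match infected plates; puromycin 10 μM positive, DMSO 0.5% negative; run in parallel with 48 h PbLuc assay at 37 °C, 5% CO2; viability by CellTiter-Glo luminescence, normalized to controls.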

Among the data in ChEMBL document CHEMBL4513216, “Probing the Open Global Health Chemical Diversity Library for Multistage-Active Starting Points for Next-Generation Antimalarials” (ACS Infect Dis, 2020) are cytotoxicity values, retold here.

Turning to `COCC(=O)N1CCC[C@]2(C(=O)N(C)C)CN(c3ccccn3)C[C@@H]2C1`, the cytotoxicity at 10 µM is -10.1%. As for `CC(=O)CSc1nc2c(cnn2CCO)c(=O)[nH]1`, the figure is -2.22%; as for `Cc1ccc(C(=O)NC2CCN(C(=O)NCc3ccccn3)CC2)o1`, -12.2%. Take `CCC(Nc1ccc(Oc2ccccc2OC)cc1)C(N)=O` (configuration not stated): the cytotoxicity at 10 µM amounted to 1.77%. In the case of `CC(C)c1cc(NCC(C)N2CCCC2)n2nccc2n1` (configuration not stated), the cytotoxicity at 10 µM was -12.4%. With `CCn1cc2c(n1)CN(Cc1ccc(F)cc1)CC2COCC1CC1` (configuration not stated), the cytotoxicity at 10 µM is -69%. As for `CC(C)c1nnc(NC(=O)N2CCCC2c2ccncc2)s1` (configuration not stated), the figure is 5.6%; as for `CCN1CCCC(c2c(-c3ccccc3)ncn2CCCO)C1` (configuration not stated), -3.41%. As for `Cc1cc(CN2CCN(C(=O)NCc3csc(C)n3)CC2)on1`, the cytotoxicity at 10 µM is -2.95%. As for `CCOCCn1nc(C)cc1C(=O)N1CCCC[C@H](N(C)C)C1`, the figure is -3.68%. As for `CNC(=O)c1sccc1N(C)S(=O)(=O)c1ccc(Cl)cc1`, the cytotoxicity at 10 µM worked out at 14.7%.

Regarding `CCCOc1cc(CNC(=O)Nc2ccccn2)ccn1`, the cytotoxicity at 10 µM was -2.25%. Take `Cc1cccc(Cl)c1NC(=O)Cn1cc(C(=O)O)ccc1=O`: the cytotoxicity at 10 µM is -1.35%. The result for `COCC(=O)NC1CC2(CCN(CCN(C)C)CC2)c2ccccc21` (configuration not stated) reads -113%; that for `N#Cc1ccc(NCCCN2C(=O)COc3ccccc32)nc1`, 11%; that for `c1cn(CCc2c[nH]cn2)c(-c2cc(CN3CCCC3)cs2)n1`, -1.45%. As for `CC(c1nncn1C)n1cc(-c2cc(CN3CCCC3)cs2)nn1` (configuration not stated), the figure is 2.04%; as for `Cc1[nH]nc(-c2ccc(F)cc2)c1CC(=O)NCC1CCOCC1`, -0.707%. As for `CC(=O)N1CCN(C(=O)CN2CCc3c(ncn3C3CC3)C2)CC1`, the figure is 3.3%. With `CN1CCCC1c1ccc(C(=O)N2CCc3ccccc3C2)s1` (configuration not stated), the cytotoxicity at 10 µM turned out to be 1.66%. The result for `O=C(NCc1ccco1)[C@H]1CC[C@@H]2[C@@H](CCN2C2CCC2)O1` reads 6.47%; that for `Cn1ccc(CN2CC(Cc3nccc4cc[nH]c34)C2)n1`, 9.51%; that for `COc1ccc2c(ccn2CCC(=O)Nc2ccc(C(N)=O)cc2)c1`, 6.1%. As for `CN(C)c1cc(C(=O)Nc2cccnc2N2CCSCC2)ccn1`, the figure is -2.9%; as for `CC(N)Cc1ccccc1Sc1ccc(O)cc1` (configuration not stated), 3.76%; as for `CN1CCOCC2(CCCN(C(=O)c3ccc(-n4cccc4)cc3)C2)C1` (configuration not stated), -98%. As for `CNS(=O)(=O)c1ccc(CN2CCC(c3ccncc3)CC2)cc1`, the cytotoxicity at 10 µM is 10%. The result for `CC(C)c1n[nH]c(C2CN(C(=O)CCc3cscn3)CCO2)n1` (configuration not stated) reads -1.51%; that for `CC1Oc2c(cccc2C(=O)N2CCCCCC2)NC1=O` (configuration not stated), -6.81%. Regarding `COc1ccc2oc(-c3cn(C)nc3C)c(O)c(=O)c2c1`, the cytotoxicity at 10 µM was 9.96%. The result for `CC(C)(C)OC(=O)N[C@@H]1C[C@@H](O)CN(C(=O)c2ccc(F)cc2)C[C@H]1O` reads 2.57%; that for `COC1COC2(CCN(C(=O)c3cscn3)CC2)C1` (configuration not stated), 6.13%. As to `Cn1cc(C(=O)N2CCCC(CN3CCCC3=O)C2)cn1` (configuration not stated), the cytotoxicity at 10 µM was -12.6%. As for `Cn1ccnc1CNc1ccc(F)c(N2CCCS2(=O)=O)c1`, the cytotoxicity at 10 µM was -1.45%. The result for `CCN(Cc1nnsc1Cl)C(C)c1ccc(C#N)cc1` (configuration not stated) reads 18.9%. The result for `COC(=O)CC(NC(=O)c1ccccc1OC)c1cccs1` (configuration not stated) reads 0.35%.

Turning to `Cc1cc(N2CCC(c3ncc[nH]3)CC2)nc(N)n1`, the cytotoxicity at 10 µM is -7.54%. The result for `CC(C)c1nc2c(n1C)CCN(CC(=O)Nc1ccc(Cl)cn1)C2` reads 0.241%; that for `Cc1n[nH]c(C)c1CN(C)C(C(=O)O)c1c(F)cccc1OC(C)C` (configuration not stated), -56.1%.

As to `Cc1cc(C2CCCN(C(=O)c3c(C)nn4cccnc34)C2)n[nH]1` (configuration not stated), the cytotoxicity at 10 µM is -0.457%. The result for `CCC(=O)N1CCC1c1cc(NC2CCCC2)nc(C)n1` (configuration not stated) reads -7.61%; that for `O=S1(=O)CCCN1Cc1coc(-c2cccs2)n1`, 17.5%; that for `Cc1ccc(OCc2nc(CNCCn3cccn3)cs2)cc1`, 0.979%. As for `Cc1cc(NCCN)nc(-c2ccccc2O)n1`, the figure is 7.61%; as for `Cc1ccc(CC2COCCN(S(=O)(=O)c3ccccc3)C2)nc1` (configuration not stated), -4.48%. The result for `O=C(Nc1cc(F)ccc1OCC1CCCO1)N1CCCC1` (configuration not stated) reads -6.49%; that for `CCN(Cc1cnn(C)c1)S(=O)(=O)c1ccc(NC(C)=O)cc1`, 3.59%; that for `Cc1nc2n(n1)CC(Nc1nc(-c3ccccc3)no1)CC2` (configuration not stated), 0.658%.

For `CC(C)NC(=O)c1ccn(COc2c(Cl)cccc2Cl)n1`, the cytotoxicity at 10 µM was found to be 7.44%. As for `Cc1ccnc(N2CCCC(c3noc(C(C)C)n3)C2)n1` (configuration not stated), the figure is 21.9%; as for `CCN1CCN(C2CCN(Cc3noc(C)n3)CC2)C1=O`, -8.13%. As for `CCOC(C)c1nccn1Cc1c(C)noc1C` (configuration not stated), the figure is 3.11%; as for `COCCCN1CC2(CCCCN2C(=O)c2ccsc2)CC1=O` (configuration not stated), 5.03%; as for `CC(C)(C)CN1CCC(c2nccnc2Nc2cnccn2)CC1`, -4.98%.

With `O=C(c1c(F)cccc1F)N1CCOCC1`, the cytotoxicity at 10 µM was 5.33%. The result for `O=C(CN1C(=O)CC2(CCCC2)C1=O)NCCc1nccs1` reads 0.566%; that for `CC(=O)Nc1ccc(Cl)c(C(=O)N(C)C(C)c2ccncn2)c1` (configuration not stated), -42.6%. The result for `Cc1cc(NCC2CCN(c3ccccc3)C2)n2ncnc2n1` (configuration not stated) reads 67%. As for `COc1cc(NCc2c(C)noc2C)c(C(=O)N(C)C)cc1OC`, the figure is 6.85%. Consider `COc1cccc(N2CCN(CC(O)c3ccc(C)cc3)CC2)c1` (configuration not stated), for which the cytotoxicity at 10 µM is -11.6%. With `CCn1c(CN2CCCC2)nnc1C1CCN(Cc2ccncc2)CC1`, the cytotoxicity at 10 µM was -0.384%. The result for `Cc1ncc2c(n1)CN(Cc1nc3c(F)cccc3[nH]1)CC2` reads -4.74%; that for `COCCN1C[C@@H]2CN(c3cnccn3)C[C@@H]2C1=O`, -104%. The result for `CC(C)OCCN1CCN(C(=O)c2cccc(-n3cccn3)n2)CC1` reads -3.88%; that for `Cc1oc(C)c(C(=O)NCc2cccc(NC(=O)CN(C)C)c2)c1C`, -6.54%. The result for `CCCS(=O)(=O)N1Cc2nccn2CC(Cn2cncn2)C1` (configuration not stated) reads -0.158%. In the case of `O=C(NS(=O)(=O)Cc1ccc(F)cc1)C1CCOc2ccccc21` (configuration not stated), the cytotoxicity at 10 µM is -3.22%. As for `NC(=O)c1cc(C2CCCN(CCc3ccc4c(c3)CCO4)C2)n[nH]1` (configuration not stated), the figure is -1.92%; as for `Cc1ccc(Oc2ncccc2CNC2CCSCC2)cn1`, -8.22%; as for `COCCN1CCC(CNC(=O)Nc2ccc(SC(F)(F)F)cc2)C1` (configuration not stated), -11.6%. As for `CC(NC(=O)c1cccc[n+]1[O-])c1ccc2c(c1)CCC(=O)N2` (configuration not stated), the figure is 45.2%; as for `O=C(Cc1ccc(Br)s1)NCC(=O)Nc1cn[nH]c1`, 2.06%. The result for `Nc1ncnc2c1ncn2[C@H]1CCN(Cc2ccsc2)CC[C@@H]1O` reads -4.25%; that for `CCN1CCCc2cc(CN3CCc4nc(C)[nH]c(=O)c4C3)ccc21`, 0.13%; that for `O=C1CN(C(=O)C2CCC3(CC2)CNC(=O)c2ccccc2O3)CCN1` (configuration not stated), -11.6%. In the case of `CCCN(CCC)c1nc(N)nc(-c2cc(Cl)ccc2OC)n1`, the cytotoxicity at 10 µM turned out to be 7.43%.

With `CC(C)CS(=O)(=O)N1C[C@@H]2C[C@H](C(=O)N3CCCC3)[C@H](C1)O2`, the cytotoxicity at 10 µM was found to be 17%. The result for `Cc1ccc(-c2nnc(CNC(=O)c3cccnc3)o2)cn1` reads -2.72%. As for `CSc1nccc(N2CCC3(CCCN(CCc4ccccc4)C3)C2)n1` (configuration not stated), the figure is 16.2%. In the case of `COC(=O)c1ccc(N2CCN(C(=O)c3ccc(=O)n(C)c3)CC2)cc1`, the cytotoxicity at 10 µM is -43.9%. For the molecule `CN(C)CCNc1cc(-c2ccccc2C(N)=O)c2cc[nH]c2n1`, the cytotoxicity at 10 µM was found to be 0.343%.

Turning to `CCOc1ccc(Cl)c(C(=O)NCCc2ncc[nH]2)n1`, the cytotoxicity at 10 µM was -11.2%.

In the case of `Cn1ccc(NC(=O)CN2C[C@@H]3CC[C@H]2CN(Cc2ccccn2)C3)n1`, the cytotoxicity at 10 µM amounted to 0.936%.

In the case of `c1cnc(NCc2nnn3c2CN(Cc2ccsc2)CCC3)nc1`, the cytotoxicity at 10 µM came to 10.8%.

For the molecule `N#Cc1ncn(CCC(=O)Nc2cccc(Cl)c2)n1`, the cytotoxicity at 10 µM was -152%. As for `O=C(C1CC1)N1CCCCCC1C1CCN(c2ncccn2)CC1` (configuration not stated), the figure is -9.56%.

`O=C(c1nc(=O)[nH][nH]1)N1CCCC(c2cc(C(F)(F)F)[nH]n2)C1` (configuration not stated): the cytotoxicity at 10 µM is -12.3%. As for `CS(=O)(=O)Cc1cc(Cl)c2c(c1)OCCCO2`, the cytotoxicity at 10 µM was -2.55%. As for `CS(=O)(=O)Cc1nc(CNc2ccc(F)c(F)c2)cs1`, the figure is -6.92%.

Consider `Cc1cc(C2CCCN2CCCS(=O)(=O)c2ccccc2)no1` (configuration not stated), for which the cytotoxicity at 10 µM is -8.83%. Take `CN(Cc1cc(Br)cn1C)C(=O)c1ccon1`: the cytotoxicity at 10 µM is -3.33%. The result for `Cc1ccccc1CC(=O)NCCNc1nccc(C(F)(F)F)n1` reads 7.64%; that for `CCS(=O)(=O)N1C[C@@H](C(=O)NC(C)C)[C@@]2(Cc3ccccc3C(=O)N2)C1`, 1.11%; that for `CC(=O)N1CCC(C(=O)NCc2ncc(-c3ccccc3)o2)CC1`, -63.8%. The result for `CCCNC(=O)CCC(=O)N1CCC(c2noc3cc(F)ccc23)CC1` reads 2.45%; that for `CCn1cnnc1C1CCN(C(=O)Cc2ccc(OC)c(F)c2)CC1`, -7.54%. As for `CN1CC2(COCCN(c3ncccn3)C2)OCC1=O` (configuration not stated), the figure is -112%.
